We go through three molecules from ChEMBL document CHEMBL4145471, “New 1,5 and 2,5-disubstituted tetrazoles-dependent activity towards surface barrier of Candida albicans” (Eur J Med Chem, 2018).

SMILES strings stand for the structures. Bounds are passed on as bounds.

Experiment [1] relates to Candida albicans. The experiment in a line: Antifungal activity against Candida albicans ATCC 90028 assessed as inhibition of metabolic activity at 1.25 ug/ml after 48 hrs in presence of 20 ug/ml fluconazol by XTT assay relative to control. To be noted: values are per cent of control. The format is functional. Summed up: (§1)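 Checkerboard against strain ATCC 90028, inoculum per M27-A3: fluconazole 80-1.25 µg/mL on one axis, tetrazole 80-1.25 µg/mL on the other. Plates at 35°C for 48 h, then XTT metabolic reduction read at 475 nm (660 nm reference). Activity is the drop in mean absorbance against untreated growth control. FICs and their summed FIC index are taken at 50% reduction in metabolic activity.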

Experiment [2] deals with Candida albicans. In words: Antifungal activity against Candida albicans ATCC 90028 at 16 ug/ml after 48 hrs relative to control. The experiment is classed as functional. Summed up: (§2)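 Planktonic broth microdilution per M27-A3 in MOPS-buffered RPMI 1640 (pH 7.0), final inoculum 1.8×10^3 cells/mL, compounds 0.0313–16 µg/mL from 1600 µg/mL stocks in ethanol or DMSO. Incubated at 35°C without agitation; OD405 read at 18 and 48 h. % inhibition was derived from test, sterility (no inoculum) and solvent growth-control wells. Amphotericin B at 0.5 µg/mL served as the 100% control.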

In experiment [3] the test system is Candida albicans. The experiment in a line: Antifungal activity against Candida albicans ATCC 90028 assessed as metabolic activity at 80 ug/ml after 48 hrs in presence of 20 ug/ml fluconazol by XTT assay relative to control.
Experiment [4] concerns Candida albicans. The experiment in a line: Antifungal activity against Candida albicans ATCC 90028 assessed as metabolic activity at 40 ug/ml after 48 hrs in presence of 40 ug/ml fluconazol by XTT assay relative to control. The following applies: ATCC 90028, 48 h.
For experiment [5], the system named is Candida albicans. The experiment in a line: Antifungal activity against Candida albicans ATCC 90028 assessed as metabolic activity at 40 ug/ml after 48 hrs in presence of 10 ug/ml fluconazol by XTT assay relative to control.
In experiment [6] the test system is Candida albicans. The experiment in a line: Synergistic antifungal activity against Candida albicans ATCC 90028 at 2.5 ug/ml after 48 hrs in presence of 2.5 ug/ml fluconazol by checkerboard assay relative to control. The experiment is classed as functional. To be noted: ATCC 90028, 48 h, read-out: GI. In a few lines:
(§3)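 Checkerboard microdilution (M27-A3) on C. albicans ATCC 90028 in RPMI 1640: fluconazole (80-1.25 µg/mL) crossed with tetrazole (80-1.25 µg/mL final), incubated at 35°C for 48 h. Growth by OD405 at 18 and 48 h, endpoint taken as 100% inhibition. FIC index = sum of the two agents' FICs; <1 synergism, >1 antagonism.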

The subject of experiment [7] is Candida albicans. In words: Antifungal activity against Candida albicans ATCC 90028 at 0.125 ug/ml after 48 hrs relative to control. The experiment is classed as functional. Summed up:
as §2

For experiment [8], the system named is Candida albicans. In words: Synergistic antifungal activity against Candida albicans ATCC 90028 at 1.25 ug/ml after 48 hrs in presence of 5 ug/ml fluconazol by checkerboard assay relative to control. The format is functional. Summed up:
(§4)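 Checkerboard per M27-A3 against ATCC 90028: fluconazole at 80–1.25 µg/mL horizontally and partner compound at 80–1.25 µg/mL vertically, 100 µL yeast inoculum per well, 35°C for 48 h. After 48 h, metabolic activity was measured by XTT reduction at 475 nm (660 nm reference) relative to untreated growth control. FIC index is the sum of the FICs; <1 was defined as synergism and >1 as antagonism.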

Experiment [9] relates to Candida albicans. The experiment in a line: Synergistic antifungal activity against Candida albicans ATCC 90028 at 20 ug/ml after 48 hrs in presence of 80 ug/ml fluconazol by checkerboard assay relative to control. The format is functional. Summed up: (§5)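 Checkerboard in C. albicans ATCC 90028, inoculum prepared per CLSI M27-A3 in RPMI. Fluconazole serially diluted 80-1.25 µg/mL across the plate against the partner compound at 80-1.25 µg/mL final. Incubated 48 h at 35°C. Metabolic activity read by XTT reduction at 475 nm (660 nm reference), given as % of the untreated growth control.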

For experiment [10], the system named is Candida albicans. The experiment in a line: Antifungal activity against Candida albicans ATCC 90028 assessed as metabolic activity at 20 ug/ml after 48 hrs in presence of 10 ug/ml fluconazol by XTT assay relative to control. In general terms: Tetrazolium dyes change colour on reduction, which living cells bring about.
In experiment [11] the test system is Candida albicans. The experiment in a line: Antifungal activity against Candida albicans ATCC 90028 assessed as metabolic activity at 20 ug/ml after 48 hrs in presence of 5 ug/ml fluconazol by XTT assay relative to control.
The test system of experiment [12] is Candida albicans. The experiment in a line: Antifungal activity against Candida albicans ATCC 90028 assessed as metabolic activity at 40 ug/ml after 48 hrs in presence of 5 ug/ml fluconazol by XTT assay relative to control.
Experiment [13] relates to Candida albicans. The experiment in a line: Synergistic antifungal activity against Candida albicans ATCC 90028 at 1.25 ug/ml after 48 hrs in presence of 20 ug/ml fluconazol by checkerboard assay relative to control. The format is functional. Summed up: as §4
The test system of experiment [14] is Candida albicans. In words: Synergistic antifungal activity against Candida albicans ATCC 90028 at 40 ug/ml after 48 hrs in presence of 5 ug/ml fluconazol by checkerboard assay relative to control. The format is functional. In a few lines:
as §5

Experiment [15] relates to Candida albicans. The experiment in a line: Synergistic antifungal activity against Candida albicans ATCC 90028 at 80 ug/ml after 48 hrs in presence of 2.5 ug/ml fluconazol by checkerboard assay relative to control. The format is functional. Summed up:
as §3

For experiment [16], the system named is Candida albicans. The experiment in a line: Antifungal activity against Candida albicans ATCC 90028 at 1 ug/ml after 18 hrs relative to control. The experiment is classed as functional. Summed up:
as §2

In experiment [17] the test system is Candida albicans. In words: Antifungal activity against Candida albicans ATCC 90028 assessed as FIC at 80 ug/ml in presence of fluconazol after 48 hrs by checkerboard-based XTT assay. The format is functional. In a few lines:
as §1

Experiment [18] has as its system Candida albicans. In words: Antifungal activity against Candida albicans ATCC 90028 assessed as inhibition of metabolic activity at 5 ug/ml after 48 hrs in presence of 2.5 ug/ml fluconazol by XTT assay relative to control. The format is functional. The following applies: values are per cent of control. In a few lines:
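C. albicans ATCC 90028 in checkerboard: fluconazole serial dilutions (80-1.25 µg/mL) crossed with tetrazole (80-1.25 µg/mL final), M27-A3 inoculum in RPMI 1640, 35°C for 48 h. Metabolic activity measured by XTT reduction, read at 475 nm (660 nm reference). Activity expressed relative to untreated growth control absorbance.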

Experiment [19] relates to Candida albicans. In words: Antifungal activity against Candida albicans ATCC 90028 assessed as metabolic activity at 20 ug/ml after 48 hrs in presence of 20 ug/ml fluconazol by XTT assay relative to control. The following applies: ATCC 90028, 48 h.
In experiment [20] the test system is Candida albicans. In words: Synergistic antifungal activity against Candida albicans ATCC 90028 at 2.5 ug/ml after 48 hrs in presence of 40 ug/ml fluconazol by checkerboard assay relative to control. The experiment is classed as functional. In a few lines:
as §3

With `CCOC(=O)CCn1nnc(-c2ccccc2)n1`, the residual activity (in general, the share of the control activity or signal that is left under treatment) was found to be 62.2% in experiment [1] and 80.73% in experiment [18]. Besides, the Activity in experiment [2] amounted to 99.65%; in experiment [7], 99.18%; in [16], 85.06%. For the same molecule, the Metabolic activity turned out to be 73.11% in experiment [3]; 56.45% in experiment [5]; 59.93% in [10]; 100% in [11]; 100% in experiment [12]. Moreover, the Metabolic activity at 40 µg/mL in [4] amounted to 100%. The inhibition of growth at 2.5 µg/mL in experiment [6] turned out to be 99.8%. For the same molecule, the “growth inhibition (GI)” value was 98.99% in [8]; 99.25% in experiment [9]; 99.65% in [13]; 98.93% in experiment [14]; 99.77% in experiment [15]; 99.46% in experiment [20]. The FIC in experiment [17] is greater than 5. Also, the Metabolic activity at 20 µg/mL in experiment [19] was determined as 57.3%.
Consider `ClCCCn1nnnc1-c1ccccc1Cl`, for which the figures for the residual activity in experiment [1] and in experiment [18] were 60.65% and 68.03%, respectively. The Activity turned out to be 99.39% in experiment [2], 99.43% in [7] and 93.49% in experiment [16]. In addition, the Metabolic activity in experiment [3] is 70.42%; in experiment [5] it was 70.86%; in experiment [10] it was 68.01%; in experiment [11], 99.55%; in [12], 100%. Besides, in experiment [4], the Metabolic activity at 40 µg/mL was determined as 100%. The inhibition of growth at 2.5 µg/mL in experiment [6] was found to be 99.4%. For the same molecule, the “growth inhibition (GI)” value was 98.74% in experiment [8]; 99.33% in [9]; 99.58% in experiment [13]; 98.95% in experiment [14]; 99.67% in experiment [15]; 99.32% in [20]. The FIC in [17] was greater than 5. The Metabolic activity at 20 µg/mL in experiment [19] is 67.8%.
As to `Cc1ccc(-c2nnn(CCCN3CCOCC3)n2)cc1`, the residual activity in [1] and in experiment [18] was 100% in each case. Moreover, the Activity was 99.44% in [2], 98.96% in [7] and 57.6% in experiment [16]. Besides, the Metabolic activity in experiment [3] came out at 50.83%; in experiment [5] it was 28.26%; in experiment [10], 46.94%; in experiment [11], 100%; in experiment [12] it was 100%. Moreover, in experiment [4], the Metabolic activity at 40 µg/mL turned out to be 95.3%. In addition, the inhibition of growth at 2.5 µg/mL in [6] came out at 98.5%. For the same molecule, the “growth inhibition (GI)” value in [8] was 99.86%; in experiment [9], 99.26%; in experiment [13], 99.46%; in [14], 98.83%; in experiment [15] it was 99.54%; in [20] it was 98.91%. In [17], the FIC is given as greater than 1.25. Further, in [19], the Metabolic activity at 20 µg/mL stood at 61.7%.
